Data: ChEMBL document CHEMBL3603779, “Identification and Optimization of Benzimidazole Sulfonamides as Orally Bioavailable Sphingosine 1-Phosphate Receptor 1 Antagonists with in Vivo Activity” (J Med Chem, 2015)
Activity calls are given as the source filed them. No cut-off for these calls is given here.

Columns and labels:
[1] = Oral bioavailability in Han Wistar rat at 5 to 10 mg/kg by LC-MS/MS method; type: ADME, organism-based; conditions: in vivo
Cytochrome P450 1A2 = target: T1, Cytochrome P450 1A2 (Homo sapiens, UniProt P05177); test: Induction of CYP1A2 activation in human hepatocytes at 0.2 to 20 uM incubated for 48 hrs using phenacetin substrate; type: ADME, cell-based, Hepatocyte
T1 sequence (P05177 whole entry): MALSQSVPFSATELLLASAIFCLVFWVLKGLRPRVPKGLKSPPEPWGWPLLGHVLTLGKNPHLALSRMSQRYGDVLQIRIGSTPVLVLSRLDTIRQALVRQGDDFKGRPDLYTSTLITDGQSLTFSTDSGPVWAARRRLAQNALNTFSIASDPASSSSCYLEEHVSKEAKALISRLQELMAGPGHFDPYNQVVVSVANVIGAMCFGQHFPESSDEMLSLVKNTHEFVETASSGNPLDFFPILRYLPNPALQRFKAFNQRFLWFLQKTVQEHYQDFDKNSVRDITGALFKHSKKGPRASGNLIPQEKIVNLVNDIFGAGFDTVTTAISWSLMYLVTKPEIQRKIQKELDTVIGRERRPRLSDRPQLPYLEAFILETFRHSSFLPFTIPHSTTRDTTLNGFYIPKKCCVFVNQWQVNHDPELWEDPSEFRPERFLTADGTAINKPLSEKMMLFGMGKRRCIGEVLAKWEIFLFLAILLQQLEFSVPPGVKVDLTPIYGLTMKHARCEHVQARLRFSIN
Outline: (§1)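 Primary human hepatocytes seeded on collagen and cultured in collagen-Matrigel sandwich. On day 3 they are treated for 48 h with DMSO, test compound at varying concentrations, or reference inducer (3-methylcholanthrene for CYP1A2, phenobarbital for CYP2B6, rifampicin for CYP3A4/5). Probe substrates are then added (phenacetin, bupropion, testosterone) and marker metabolites quantified (acetaminophen, hydroxybupropion, 6-β-hydroxytestosterone).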

[2] = target: Sphingosine 1-phosphate receptor 1 (Mus musculus) (UniProt O08530); test: Antagonist activity against mouse S1P1 receptor expressed in human U2OS cells co-expressing GFP assessed as inhibition of S1P-induced receptor translocation; type: cell-based
Cytochrome P450 2B6 = target: T2, Cytochrome P450 2B6 (Homo sapiens, UniProt P20813); test: Induction of CYP2B6 activation in human hepatocytes at 0.2 to 20 uM incubated for 48 hrs using bupropion substrate; type: ADME, cell-based, Hepatocyte; outline: as §1
T2 sequence (P20813 whole entry): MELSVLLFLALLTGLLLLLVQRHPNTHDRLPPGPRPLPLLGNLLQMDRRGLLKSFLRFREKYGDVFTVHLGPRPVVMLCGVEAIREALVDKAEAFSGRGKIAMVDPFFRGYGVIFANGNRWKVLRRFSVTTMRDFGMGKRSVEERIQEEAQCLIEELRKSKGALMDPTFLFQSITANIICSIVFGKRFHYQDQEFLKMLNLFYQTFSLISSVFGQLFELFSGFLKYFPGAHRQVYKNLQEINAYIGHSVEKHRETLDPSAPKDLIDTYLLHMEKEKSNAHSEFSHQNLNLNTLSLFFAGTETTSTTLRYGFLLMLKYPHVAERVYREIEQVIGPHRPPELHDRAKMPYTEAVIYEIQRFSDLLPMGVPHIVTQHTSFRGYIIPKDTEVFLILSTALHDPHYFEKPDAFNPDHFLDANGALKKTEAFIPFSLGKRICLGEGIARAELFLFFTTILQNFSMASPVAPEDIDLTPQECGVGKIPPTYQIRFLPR

Cytochrome P450 3A5 [3] = target: T3, Cytochrome P450 3A5 (Homo sapiens, UniProt P20815); test: Induction of CYP3A5 activation in human hepatocytes at 2 uM incubated for 48 hrs using testosterone substrate; type: ADME, cell-based, Hepatocyte; outline: as §1
Cytochrome P450 3A5 [4] = target: T3, Cytochrome P450 3A5; test: Induction of CYP3A5 activation in human hepatocytes at 0.2 to 20 uM incubated for 48 hrs using testosterone substrate; type: ADME, cell-based, Hepatocyte; outline: as §1
[5] = target: Sphingosine 1-phosphate receptor 1 (Homo sapiens, UniProt P21453); test: Antagonist activity against human S1P1 receptor expressed in human U2OS cells co-expressing GFP assessed as inhibition of S1P-induced receptor translocation; type: cell-based
Outline: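 Cellular S1P1 translocation (internalization) assay with antagonist; EC50 reported as mean of at least three separate determinations ± standard deviation.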

[6] = Clearance in Han Wistar rat at 2 to 4 mg/kg, iv by LC-MS/MS method; type: ADME, organism-based; conditions: in vivo
Cytochrome P450 3A4 = Cytochrome P450 3A4 (Homo sapiens, UniProt P08684); test: Induction of CYP3A4 activation in human hepatocytes at 0.2 to 20 uM incubated for 48 hrs using testosterone substrate; type: ADME, cell-based, Hepatocyte; outline: as §1
[7] = Intrinsic clearance in human liver microsomes pre-incubated at 37 degC for 5 mins before NADPH addition by LCMS/MS method; type: ADME; conditions: read-out: CLH

T3 sequence (P20815 whole entry): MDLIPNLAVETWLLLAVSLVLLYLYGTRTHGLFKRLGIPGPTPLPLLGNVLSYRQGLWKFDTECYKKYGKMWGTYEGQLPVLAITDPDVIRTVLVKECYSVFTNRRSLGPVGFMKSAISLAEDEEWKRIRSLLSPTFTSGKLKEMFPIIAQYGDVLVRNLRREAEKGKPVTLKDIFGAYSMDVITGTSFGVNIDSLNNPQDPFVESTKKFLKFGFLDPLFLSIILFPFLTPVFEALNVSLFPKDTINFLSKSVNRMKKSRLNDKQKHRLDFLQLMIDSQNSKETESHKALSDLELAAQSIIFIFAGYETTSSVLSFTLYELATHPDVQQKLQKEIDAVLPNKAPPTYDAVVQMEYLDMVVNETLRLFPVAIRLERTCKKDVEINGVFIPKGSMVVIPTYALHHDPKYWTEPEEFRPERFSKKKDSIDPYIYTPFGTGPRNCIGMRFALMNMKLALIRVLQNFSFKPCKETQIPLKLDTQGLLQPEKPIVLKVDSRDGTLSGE
Chain of Sphingosine 1-phosphate receptor 1 (P21453 whole entry): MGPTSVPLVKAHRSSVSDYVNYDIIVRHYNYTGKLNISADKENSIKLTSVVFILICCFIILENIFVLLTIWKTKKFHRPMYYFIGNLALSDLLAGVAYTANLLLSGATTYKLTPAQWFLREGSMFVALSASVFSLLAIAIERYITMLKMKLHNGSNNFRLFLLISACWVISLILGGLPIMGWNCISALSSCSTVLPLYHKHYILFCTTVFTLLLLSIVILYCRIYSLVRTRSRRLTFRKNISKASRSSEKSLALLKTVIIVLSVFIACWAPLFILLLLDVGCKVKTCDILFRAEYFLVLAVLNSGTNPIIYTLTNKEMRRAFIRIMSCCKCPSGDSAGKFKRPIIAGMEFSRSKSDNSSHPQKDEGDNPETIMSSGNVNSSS
Chain of Sphingosine 1-phosphate receptor 1 (Mus musculus) (O08530 whole entry): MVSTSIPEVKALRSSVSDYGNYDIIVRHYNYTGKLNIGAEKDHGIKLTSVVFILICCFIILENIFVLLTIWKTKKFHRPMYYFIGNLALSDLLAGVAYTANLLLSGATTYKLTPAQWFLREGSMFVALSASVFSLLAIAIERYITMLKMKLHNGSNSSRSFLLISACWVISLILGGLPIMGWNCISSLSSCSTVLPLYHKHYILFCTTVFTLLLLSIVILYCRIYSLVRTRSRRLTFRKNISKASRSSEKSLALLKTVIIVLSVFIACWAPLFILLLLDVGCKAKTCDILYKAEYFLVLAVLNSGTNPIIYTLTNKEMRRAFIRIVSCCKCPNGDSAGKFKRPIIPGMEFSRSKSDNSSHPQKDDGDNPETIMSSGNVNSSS
Chain of Cytochrome P450 3A4 (P08684 whole entry): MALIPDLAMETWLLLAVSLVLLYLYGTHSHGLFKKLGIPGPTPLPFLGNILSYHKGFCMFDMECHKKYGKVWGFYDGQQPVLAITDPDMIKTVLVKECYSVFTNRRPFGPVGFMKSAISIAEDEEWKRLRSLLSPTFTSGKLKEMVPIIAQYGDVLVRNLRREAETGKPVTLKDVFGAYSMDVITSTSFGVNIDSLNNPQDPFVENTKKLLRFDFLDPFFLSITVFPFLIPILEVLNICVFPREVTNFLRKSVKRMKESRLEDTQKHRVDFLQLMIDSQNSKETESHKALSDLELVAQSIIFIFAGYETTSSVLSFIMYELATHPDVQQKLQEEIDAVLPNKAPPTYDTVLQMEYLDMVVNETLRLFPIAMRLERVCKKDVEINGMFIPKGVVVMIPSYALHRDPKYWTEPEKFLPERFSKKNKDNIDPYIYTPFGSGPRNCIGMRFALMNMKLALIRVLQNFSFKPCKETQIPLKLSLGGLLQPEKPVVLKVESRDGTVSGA

SMILES: CCn1c([C@@H](C)NS(=O)(=O)c2ccc(Cl)cc2)nc2ccc(C(F)(F)F)cc21
- bioavailability [1]: 43%
- Activity (Cytochrome P450 1A2): Not Active
- inhibition [2]: Active
- Activity (Cytochrome P450 2B6): Not Active
- Activity (Cytochrome P450 3A5 [3]): Active
- Activity (Cytochrome P450 3A5 [4]): Dose-dependent effect
- EC50 [5]: 5 nM
- clearance [6]: 33 mL/min/kg
- Activity (Cytochrome P450 3A4): Dose-dependent effect
- microsomal CLint [7]: > 100 µL/min/mg
